Assay results of several laboratories.
Lines come from different studies, so protocols differ.
Organism: Mycobacterium tuberculosis variant bovis BCG
Observed: microbial growth

| Structure (SMILES) | strain | time | MIC |
| --- | --- | --- | --- |
| CNC(=O)c1cc(Oc2ccc(NC(=O)Nc3ccc(Cl)c(C(F)(F)F)c3)cc2)ccn1 | BCG |  | 12.5 µM |
| CO[C@H]1/C=C/O[C@@]2(C)Oc3c(C)c(O)c4c(O)c(c(/C=N/N5CCN(C)CC5)c(O)c4c3C2=O)NC(=O)/C(C)=C\C=C\[C@H](C)[C@H](O)[C@@H](C)[C@@H](O)[C@@H](C)[C@H](OC(C)=O)[C@@H]1C | BCG |  | < 0.2 µg/mL |
| Fc1ccc(COc2ccccc2CNCc2ccccc2)cc1 | ATCC35734 BCG |  | > 62.5 µM |
| COc1ccc(C=CC(=O)c2ccccc2Cl)cc1OC | BCG | 7 days | 12.5 µg/mL |
| Fc1ccc(COc2ccccc2CNCc2cccnc2)cc1 | ATCC35734 BCG |  | > 62.5 µM |
| CO[C@H]1/C=C/O[C@@]2(C)Oc3c(C)c(O)c4c(O)c(c(/C=N/N5CCN(C)CC5)c(O)c4c3C2=O)NC(=O)/C(C)=C\C=C\[C@H](C)[C@H](O)[C@@H](C)[C@@H](O)[C@@H](C)[C@H](OC(C)=O)[C@@H]1C | BCG | 6 days | < 0.78 µM |
| COc1ccc(C=CC(=O)c2ccccc2Br)cc1OC | BCG | 7 days | 25 µg/mL |
| O=C(Nc1ccc2c(c1)OC(F)(F)O2)Nc1ccc(Cl)c(C(F)(F)F)c1 | BCG |  | 3 µM |
| c1ccc(COc2ccccc2CNCc2cccnc2)cc1 | ATCC35734 BCG |  | > 62.5 µM |
| COc1ccc(C=CC(=O)c2ccc(Cl)cc2Cl)cc1OC | BCG | 7 days | 200 µg/mL |
